Measured values taken from ChEMBL document CHEMBL1909630, “Azaxanthene based selective glucocorticoid receptor modulators: design, synthesis, and pharmacological evaluation of (S)-4-(5-(1-((1,3,4-thiadiazol-2-yl)amino)-2-methyl-1-oxopropan-2-yl)-5H-chromeno[2,3-b]pyridin-2-yl)-2-fluoro-N,N-dimethylbenzamide (BMS-776532) and its methylene homologue …” (J Med Chem, 2011).

Assays:
Glucocorticoid receptor [1] = target: T1, Glucocorticoid receptor (Homo sapiens, UniProt P04150); test: Displacement of GS-red from glucocorticoid receptor by fluorescence polarization assay
T1 sequence (P04150 whole entry): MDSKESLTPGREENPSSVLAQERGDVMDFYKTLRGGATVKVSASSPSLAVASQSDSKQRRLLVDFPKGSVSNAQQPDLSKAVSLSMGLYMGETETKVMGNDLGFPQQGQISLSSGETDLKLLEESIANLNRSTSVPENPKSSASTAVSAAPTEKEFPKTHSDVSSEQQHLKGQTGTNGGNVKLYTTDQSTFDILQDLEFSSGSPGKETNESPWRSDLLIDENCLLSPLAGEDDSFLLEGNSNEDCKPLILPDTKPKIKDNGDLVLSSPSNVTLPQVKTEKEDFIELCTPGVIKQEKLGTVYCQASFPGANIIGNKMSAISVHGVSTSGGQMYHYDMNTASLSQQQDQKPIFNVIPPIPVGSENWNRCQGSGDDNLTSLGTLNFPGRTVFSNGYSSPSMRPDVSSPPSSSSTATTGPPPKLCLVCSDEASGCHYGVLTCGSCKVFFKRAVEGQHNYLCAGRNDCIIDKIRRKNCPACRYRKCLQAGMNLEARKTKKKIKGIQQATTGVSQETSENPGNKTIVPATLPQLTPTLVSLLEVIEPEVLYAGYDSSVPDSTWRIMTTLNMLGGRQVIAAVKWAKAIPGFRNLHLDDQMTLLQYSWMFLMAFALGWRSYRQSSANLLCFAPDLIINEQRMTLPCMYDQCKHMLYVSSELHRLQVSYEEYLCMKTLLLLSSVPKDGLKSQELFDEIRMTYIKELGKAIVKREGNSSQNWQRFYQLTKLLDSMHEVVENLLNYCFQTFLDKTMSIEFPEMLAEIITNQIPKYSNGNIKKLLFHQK

Progesterone receptor = target: T2, Progesterone receptor (Homo sapiens, UniProt P06401); test: Displacement of fluorescently labeled ligand from progesterone receptor by fluorescence polarization assay
T2 sequence (P06401 whole entry): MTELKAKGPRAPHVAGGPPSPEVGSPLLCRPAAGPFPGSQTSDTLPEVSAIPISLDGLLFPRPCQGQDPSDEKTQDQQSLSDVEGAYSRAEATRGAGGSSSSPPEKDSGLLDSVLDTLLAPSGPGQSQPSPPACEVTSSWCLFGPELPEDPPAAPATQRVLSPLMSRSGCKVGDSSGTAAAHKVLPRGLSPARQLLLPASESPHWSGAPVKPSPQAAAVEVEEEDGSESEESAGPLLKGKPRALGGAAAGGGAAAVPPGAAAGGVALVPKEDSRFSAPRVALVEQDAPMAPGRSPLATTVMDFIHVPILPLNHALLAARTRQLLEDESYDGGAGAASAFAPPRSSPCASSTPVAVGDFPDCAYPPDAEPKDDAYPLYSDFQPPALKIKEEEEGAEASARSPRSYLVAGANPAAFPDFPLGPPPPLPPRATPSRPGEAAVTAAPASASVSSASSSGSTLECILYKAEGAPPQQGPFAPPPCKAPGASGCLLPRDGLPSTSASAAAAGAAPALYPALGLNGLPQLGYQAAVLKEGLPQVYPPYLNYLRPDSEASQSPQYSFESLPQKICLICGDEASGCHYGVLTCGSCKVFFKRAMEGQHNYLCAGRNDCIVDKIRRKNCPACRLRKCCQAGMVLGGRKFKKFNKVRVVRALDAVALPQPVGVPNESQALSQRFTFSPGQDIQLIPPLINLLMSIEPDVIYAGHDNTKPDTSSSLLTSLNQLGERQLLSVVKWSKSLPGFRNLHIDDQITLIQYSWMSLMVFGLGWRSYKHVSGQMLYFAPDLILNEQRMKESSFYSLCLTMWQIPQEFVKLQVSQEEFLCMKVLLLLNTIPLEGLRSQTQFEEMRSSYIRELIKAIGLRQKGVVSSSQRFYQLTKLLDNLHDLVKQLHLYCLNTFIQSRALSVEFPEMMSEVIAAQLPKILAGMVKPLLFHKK

Androgen receptor = target: T3, Androgen receptor (Homo sapiens, UniProt P10275); test: Displacement of fluorescently labeled ligand from androgen receptor by fluorescence polarization assay
T3 sequence (P10275 whole entry): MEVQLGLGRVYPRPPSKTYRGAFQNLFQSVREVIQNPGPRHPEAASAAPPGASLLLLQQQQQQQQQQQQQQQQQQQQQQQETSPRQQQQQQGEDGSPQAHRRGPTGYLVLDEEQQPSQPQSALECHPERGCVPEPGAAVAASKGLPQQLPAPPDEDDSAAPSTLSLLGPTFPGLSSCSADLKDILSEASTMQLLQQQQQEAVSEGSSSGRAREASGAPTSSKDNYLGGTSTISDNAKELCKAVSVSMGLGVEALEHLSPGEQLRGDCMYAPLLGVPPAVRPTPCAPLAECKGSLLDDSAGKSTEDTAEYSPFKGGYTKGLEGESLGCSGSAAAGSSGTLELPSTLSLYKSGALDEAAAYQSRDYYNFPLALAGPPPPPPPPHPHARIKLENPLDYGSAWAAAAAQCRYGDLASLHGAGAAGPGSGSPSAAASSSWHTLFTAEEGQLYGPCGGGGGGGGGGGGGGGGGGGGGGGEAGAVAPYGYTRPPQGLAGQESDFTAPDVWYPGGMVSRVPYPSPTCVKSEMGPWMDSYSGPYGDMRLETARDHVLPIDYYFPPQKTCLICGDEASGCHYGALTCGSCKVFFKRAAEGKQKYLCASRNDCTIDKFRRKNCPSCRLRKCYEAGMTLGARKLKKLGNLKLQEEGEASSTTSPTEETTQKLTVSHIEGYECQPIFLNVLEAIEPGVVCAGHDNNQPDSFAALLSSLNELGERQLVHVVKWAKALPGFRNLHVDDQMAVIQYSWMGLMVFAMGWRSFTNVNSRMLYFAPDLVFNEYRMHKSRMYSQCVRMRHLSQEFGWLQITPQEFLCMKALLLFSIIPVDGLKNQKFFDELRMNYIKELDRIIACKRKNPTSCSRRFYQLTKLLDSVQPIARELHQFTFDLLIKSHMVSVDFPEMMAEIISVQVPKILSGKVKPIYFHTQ
In short: (§1)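 Binding was measured by fluorescence polarization competition between compound and a fluorescent ligand for full-length receptor or ligand-binding domain. Values are means of at least two experiments.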

Glucocorticoid receptor [2] = target: T1, Glucocorticoid receptor; test: Transrepression activity at glucocorticoid receptor alpha in phorbol myristate acetate-stimulated human A549 cells assessed as inhibition of AP1 response element by luciferase reporter gene assay; type: cell-based
Glucocorticoid receptor [3] = target: T1, Glucocorticoid receptor; test: Transrepression activity at glucocorticoid receptor alpha in IL-1beta-stimulated human A549 cells assessed as inhibition of NFkappaB-dependent E-selectin transcription by luciferase reporter gene assay; type: cell-based
Glucocorticoid receptor [4] = target: T1, Glucocorticoid receptor; test: Transactivation activity at GR-alpha in human NP1 Hela cells assessed as induction of GAL4-DBD after 20 hrs by luciferase reporter gene assay; type: cell-based
Glucocorticoid receptor [5] = target: T1, Glucocorticoid receptor; test: Transactivation activity at glucocorticoid receptor alpha human 13D3/Huh7 cells assessed as induction of TAT activity after 4 hrs by spectrophotometry; type: cell-based, Huh-7
Glucocorticoid receptor [6] = target: T1, Glucocorticoid receptor; test: Transactivation activity at GR-alpha in human NP1 Hela cells assessed as inhibition of GAL4-DBD after 20 hrs by luciferase reporter gene assay; type: cell-based
Estrogen receptor = target: T4, Estrogen receptor (Homo sapiens, UniProt P03372); test: Displacement of fluorescently labeled ligand from ERalpha receptor by fluorescence polarization assay; in short: as §1
T4 sequence (P03372 whole entry): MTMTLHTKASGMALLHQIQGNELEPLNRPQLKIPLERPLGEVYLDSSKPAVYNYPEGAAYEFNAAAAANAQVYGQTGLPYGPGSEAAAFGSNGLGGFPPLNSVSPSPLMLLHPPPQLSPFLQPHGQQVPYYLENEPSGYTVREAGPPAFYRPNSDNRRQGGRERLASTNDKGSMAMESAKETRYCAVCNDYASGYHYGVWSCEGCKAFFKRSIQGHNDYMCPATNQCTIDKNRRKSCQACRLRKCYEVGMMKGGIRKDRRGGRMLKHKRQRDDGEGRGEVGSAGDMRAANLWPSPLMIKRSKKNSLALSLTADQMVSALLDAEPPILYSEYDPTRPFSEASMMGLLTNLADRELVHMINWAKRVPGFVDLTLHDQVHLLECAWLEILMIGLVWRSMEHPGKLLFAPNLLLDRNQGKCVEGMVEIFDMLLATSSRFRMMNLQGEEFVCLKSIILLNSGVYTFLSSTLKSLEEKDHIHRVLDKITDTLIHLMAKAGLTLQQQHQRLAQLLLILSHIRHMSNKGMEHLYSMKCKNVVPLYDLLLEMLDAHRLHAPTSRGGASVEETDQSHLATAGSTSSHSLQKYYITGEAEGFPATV

[7] = target: T5, Mineralocorticoid receptor (Homo sapiens, UniProt P08235); test: Agonist activity at human mineralocorticoid receptor expressed in human A549 cells by fluorescence polarization assay; type: functional, cell-based
T5 sequence (P08235 whole entry): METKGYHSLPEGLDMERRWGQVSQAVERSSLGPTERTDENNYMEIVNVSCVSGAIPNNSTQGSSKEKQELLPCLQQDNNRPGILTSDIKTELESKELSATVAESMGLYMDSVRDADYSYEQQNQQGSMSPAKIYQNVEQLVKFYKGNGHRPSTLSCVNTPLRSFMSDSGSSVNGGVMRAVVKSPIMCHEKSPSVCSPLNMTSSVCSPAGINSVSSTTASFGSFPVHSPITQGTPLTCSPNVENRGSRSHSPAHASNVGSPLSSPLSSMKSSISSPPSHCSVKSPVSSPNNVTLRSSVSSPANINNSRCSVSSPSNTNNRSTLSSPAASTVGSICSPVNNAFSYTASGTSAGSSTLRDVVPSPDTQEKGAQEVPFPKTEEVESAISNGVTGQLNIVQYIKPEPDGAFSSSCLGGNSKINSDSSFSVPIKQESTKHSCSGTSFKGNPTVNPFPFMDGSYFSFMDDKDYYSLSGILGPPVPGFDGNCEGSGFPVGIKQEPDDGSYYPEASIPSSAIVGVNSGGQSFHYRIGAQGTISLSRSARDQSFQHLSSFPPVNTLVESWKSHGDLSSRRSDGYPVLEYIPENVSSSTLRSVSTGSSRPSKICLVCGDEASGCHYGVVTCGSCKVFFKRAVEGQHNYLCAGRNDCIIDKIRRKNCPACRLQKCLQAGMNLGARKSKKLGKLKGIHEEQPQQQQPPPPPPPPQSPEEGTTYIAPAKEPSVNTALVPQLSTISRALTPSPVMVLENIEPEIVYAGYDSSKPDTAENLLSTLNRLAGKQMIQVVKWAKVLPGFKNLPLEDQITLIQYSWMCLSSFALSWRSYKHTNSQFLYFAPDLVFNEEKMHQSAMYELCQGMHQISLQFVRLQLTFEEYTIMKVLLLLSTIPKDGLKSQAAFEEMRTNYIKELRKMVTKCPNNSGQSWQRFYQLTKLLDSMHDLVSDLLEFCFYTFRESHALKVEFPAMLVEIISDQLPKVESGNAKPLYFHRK

Blood [8] = test: Antiinflammatory activity in human whole blood assessed as inhibition of LPS-induced TNFalpha production after overnight incubation by ELISA; type: functional, tissue-based
In short: (§2)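 Whole blood from two donors per experiment was collected into ACD-A. Compounds were added and the blood was incubated about 20 h at 37 °C under 5% CO2. Blood was then stimulated for 5 h with LPS (final 100 ng/mL, for TNFα) or IL-1β (final 10 ng/mL, for IL-8). Plasma TNFα or IL-8 was measured by ELISA. Efficacy was expressed as % of dexamethasone, and values are means of at least two experiments.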

Blood [9] = test: Antiinflammatory activity in human whole blood assessed as inhibition of LPS-induced TNFalpha production after overnight incubation by ELISA relative to Dexamethasone; type: functional; in short: as §2
Blood [10] = test: Antiinflammatory activity in human whole blood assessed as inhibition of TNF-alpha-induced IL-8 production after overnight incubation by ELISA; type: functional, tissue-based
Blood [11] = test: Antiinflammatory activity in human whole blood assessed as inhibition of TNF-alpha-induced IL-8 production after overnight incubation by ELISA relative to dexamethasone; type: functional
Blood [12] = test: Antiinflammatory activity in human whole blood assessed as inhibition of IL-1beta-induced IL-8 production after overnight incubation by ELISA; type: functional, tissue-based; in short: as §2
Blood [13] = test: Antiinflammatory activity in human whole blood assessed as inhibition of IL-1beta-induced IL-8 production after overnight incubation by ELISA relative to Dexamethasone; type: functional; in short: as §2

Compound | Ki (Glucocorticoid receptor [1]) [nM] | Ki (Progesterone receptor) [nM] | Ki (Androgen receptor) [nM] | EC50 (Glucocorticoid receptor [2]) [nM] | EC50 (Glucocorticoid receptor [3]) [nM] | EC50 (Glucocorticoid receptor [4]) [nM] | EC50 (Glucocorticoid receptor [5]) [nM] | EC50 (Glucocorticoid receptor [6]) [nM] | Ki (Estrogen receptor) [nM] | EC50 [7] [nM] | EC50 (Blood [8]) [nM] | Imax (Blood [9]) [%] | EC50 (Blood [10]) [nM] | Imax (Blood [11]) [%] | EC50 (Blood [12]) [nM] | Imax (Blood [13]) [%]
CCCc1ccc(-c2ccc3c(n2)Oc2ccccc2[C@H]3C(C)(C)C(=O)Nc2nncs2)cc1 | 2.4 | 285 | > 5000 | 15.1 | 29.7 | 126 | 823 | 36 |  |  |  |  |  |  |  | 
CC(C)Oc1ccc(-c2ccc3c(n2)Oc2ccccc2[C@H]3C(C)(C)C(=O)Nc2nncs2)cc1 | 1.6 | 310 |  | 18.1 |  | 135 | 107 | 77 |  |  |  |  |  |  |  | 
CN(C)C(=O)c1ccc(-c2ccc3c(n2)Oc2ccccc2[C@@H]3C(C)(C)C(=O)Nc2nncs2)cc1 | 1.74 | 1230 |  | 12.2 | 4.6 | 89 | 22.7 | 42.7 | > 75000 | > 5000 |  |  |  |  |  | 
CNC(=O)c1ccc(-c2ccc3c(n2)Oc2ccccc2[C@@H]3C(C)(C)C(=O)Nc2nncs2)cc1F | 5.48 |  |  | 34.1 | 157 | > 10000 | > 5000 | 408 |  |  | 819 | 58 | > 20000 | 15 | > 20000 | 35
CC(C)(C(=O)Nc1nncs1)[C@H]1c2ccccc2Oc2nc(-c3ccc(C(=O)N4CCCCC4)c(F)c3)ccc21 | 1.68 |  |  | 27.5 | 25.6 | > 10000 | > 5000 | 204 |  |  | 5470 | 73 | > 20000 | 45 | 3190 | 27
